Activity calls are given as the source filed them. The rule behind the calls is not given here.
Tests used:
Type in all cases: functional
MDA-MB-231 [1] = assay: Antiproliferative activity against human wild type MDA-MB-231 cells assessed as inhibition of cell growth at 3 uM measured at 24 hrs by trypan blue staining based MTT assay
How it was run: (§1)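 MDA cell lines were treated with 5-iodotubercidin (1 μM or 3 μM) or with test compound (10 μM or 30 μM). Drugs were dissolved in 0.225% DMSO, which also served as vehicle control. Proliferation was measured by Trypan Blue cell counting every 24 h for several consecutive days after seeding. MTT viability compared wild-type and mutant cells.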

MDA-MB-468 [2] = assay: Antiproliferative activity against human MDA-MB-468 cells assessed as inhibition of cell growth at 1 X 10^-5 M measured for 48 hrs by sulforhodamine B assay relative to control; conditions: MDA-MB-468, 48 h, dose 1 10^-5M
How it was run: (§2)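 NCI one-dose screen. Cells were seeded at 5000-40000/well in RPMI 1640 with 5% FBS and 2 mM L-glutamine and preincubated 24 h at 37 °C in 5% CO2. Compound was added at 10⁻⁵ M for 48 h. Cells were then fixed with 10% TCA, stained with sulforhodamine B, washed with 1% acetic acid, solubilized in 10 mM Tris and read as OD at 510 nm.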

MDA-MB-231 [3] = assay: Antiproliferative activity against human wild type MDA-MB-231 cells assessed as inhibition of cell growth at 3 uM measured at 96 hrs by trypan blue staining based MTT assay; how it was run: as §1
Hs-578T [4] = assay: Antiproliferative activity against human Hs-578T cells assessed as inhibition of cell growth at 1 X 10^-5 M measured for 48 hrs by sulforhodamine B assay relative to control; conditions: dose 1 10^-5M; how it was run: as §2
MDA-MB-231 [5] = assay: Anticancer activity against human MDA-MB-231 cells measured at 48 hrs
How it was run: (§3)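 NCI DTP five-dose screen on the breast subpanel: compound at 0.01, 0.1, 1, 10 and 100 μM for 48 h. Cell density read by sulforhodamine B (protein content). GI50, TGI and LC50 were derived from the T, T0 and C optical densities using the NCI formulas.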

BT-549 [6] = assay: Antiproliferative activity against human BT-549 cells assessed as inhibition of cell growth at 1 X 10^-5 M measured for 48 hrs by sulforhodamine B assay relative to control; conditions: BT-549, 48 h, dose 1 10^-5M; how it was run: as §2
T47D [7] = assay: Anticancer activity against human T47D cells measured at 48 hrs; conditions: for CC50: read-out: LC50 (the source's name); how it was run: as §3
T47D [8] = assay: Antiproliferative activity against human T47D cells assessed as inhibition of cell growth at 1 X 10^-5 M measured for 48 hrs by sulforhodamine B assay relative to control; conditions: dose 1 10^-5M; how it was run: as §2
MCF7 [9] = assay: Anticancer activity against human MCF7 cells measured at 48 hrs; how it was run: as §3
MDA-MB-231 [10] = assay: Antiproliferative activity against human wild type MDA-MB-231 cells assessed as inhibition of cell growth at 3 uM measured at 24 hrs in presence of 5-Iodotubercidin by trypan blue staining based MTT assay; how it was run: as §1
MDA-MB-231 [11] = assay: Antiproliferative activity against human wild type MDA-MB-231 cells assessed as inhibition of cell growth at 10 to 30 uM measured for 24 hrs by trypan blue staining based MTT assay; conditions: dose 10-30 µM; how it was run: as §1
MDA-MB-468 [12] = assay: Anticancer activity against human MDA-MB-468 cells measured at 48 hrs; how it was run: as §3
MDA-MB-231 [13] = assay: Antiproliferative activity against human ADK-L knockdown MDA-MB-231 cells assessed as inhibition of cell growth at 1 to 3 uM measured at 24 hrs in presence of 5-iodotubercidin by trypan blue staining based MTT assay; conditions: dose 1-3 µM; how it was run: as §1
Hs-578T [14] = assay: Anticancer activity against human Hs-578T cells measured at 48 hrs; how it was run: as §3
MDA-MB-231 [15] = assay: Antiproliferative activity against human MDA-MB-231 cells assessed as inhibition of cell growth at 1 X 10^-5 M measured for 48 hrs by sulforhodamine B assay relative to control; conditions: MDA-MB-231, 48 h, dose 1 10^-5M; how it was run: as §2
MDA-MB-231 [16] = assay: Antiproliferative activity against human wild type MDA-MB-231 cells assessed as inhibition of cell growth at 10 to 30 uM measured for 24 hrs in presence of 5-Iodotubercidin by trypan blue staining based MTT assay; conditions: dose 10-30 µM; how it was run: as §1
BT-549 [17] = assay: Anticancer activity against human BT-549 cells measured at 48 hrs; how it was run: as §3
MDA-MB-231 [18] = assay: Antiproliferative activity against human wild type MDA-MB-231 cells assessed as inhibition of cell growth at 10 uM measured at 24 to 96 hrs by trypan blue staining based MTT assay; conditions: time 24-96 hrs; how it was run: as §1
MCF7 [19] = assay: Antiproliferative activity against human MCF7 cells assessed as inhibition of cell growth at 1 X 10^-5 M measured for 48 hrs by sulforhodamine B assay relative to control; conditions: MCF7, 48 h, dose 1 10^-5M; how it was run: as §2
MDA-MB-231 [20] = assay: Antiproliferative activity against human ADK-L knockdown MDA-MB-231 cells assessed as inhibition of cell growth at 1 to 3 uM measured at 24 hrs by trypan blue staining based MTT assay; conditions: dose 1-3 µM; how it was run: as §1
MDA-MB-231 [21] = assay: Antiproliferative activity against human wild type MDA-MB-231 cells assessed as inhibition of cell growth at 3 uM measured at 48 hrs by trypan blue staining based MTT assay; how it was run: as §1

c1ccc(-c2nc(N3CCNCC3)c3oc(-c4ccccc4)nc3n2)cc1
Activity (MDA-MB-231 [1]): Active
inhibition at 10 µM (MDA-MB-468 [2]): 174%
Activity (MDA-MB-231 [3]): inactive
inhibition at 10 µM (Hs-578T [4]): 161%
GI50 (MDA-MB-231 [5]): 1.76 µM
LC50 (concentration killing 50% of starting cells) (MDA-MB-231 [5]): 6.1 µM
TGI (MDA-MB-231 [5]): 3.28 µM
inhibition at 10 µM (BT-549 [6]): 106%
GI50 (T47D [7]): 2.1 µM
TGI (T47D [7]): 4.95 µM
CC50 (T47D [7]): > 100 µM
inhibition at 10 µM (T47D [8]): 142%
GI50 (MCF7 [9]): 1.48 µM
LC50 (concentration giving 50% net cell kill) (MCF7 [9]): 7.4 µM
TGI (MCF7 [9]): 3.31 µM
Activity (MDA-MB-231 [10]): Active
Activity (MDA-MB-231 [11]): Active
GI50 (MDA-MB-468 [12]): 1.73 µM
TGI (MDA-MB-468 [12]): 3.42 µM
Activity (MDA-MB-231 [13]): Active
GI50 (Hs-578T [14]): 1.88 µM
LC50 (50% lethal concentration) (Hs-578T [14]): 8.8 µM
TGI (Hs-578T [14]): 4.07 µM
inhibition at 10 µM (MDA-MB-231 [15]): 187%
Activity (MDA-MB-231 [16]): Active
GI50 (BT-549 [17]): 1.77 µM
TGI (BT-549 [17]): 3.41 µM
Activity (MDA-MB-231 [18]): Active
inhibition at 10 µM (MCF7 [19]): 162%

Nc1ncnc2c1c(I)cn2[C@@H]1O[C@H](CO)[C@@H](O)[C@H]1O
Activity (MDA-MB-231 [20]): Active
Activity (MDA-MB-231 [21]): Active

c1ccc(-c2nc(N3CCCNCC3)c3oc(-c4ccccc4)nc3n2)cc1
inhibition at 10 µM (MDA-MB-468 [2]): 171%
inhibition at 10 µM (Hs-578T [4]): 131%
GI50 (MDA-MB-231 [5]): 1.56 µM
LC50 (concentration killing 50% of starting cells) (MDA-MB-231 [5]): 5.65 µM
TGI (MDA-MB-231 [5]): 2.97 µM
inhibition at 10 µM (BT-549 [6]): 126%
GI50 (T47D [7]): 1.69 µM
TGI (T47D [7]): 3.48 µM
CC50 (T47D [7]): 7.15 µM
inhibition at 10 µM (T47D [8]): 123%
GI50 (MCF7 [9]): 1.41 µM
LC50 (concentration giving 50% net cell kill) (MCF7 [9]): 5.69 µM
TGI (MCF7 [9]): 2.83 µM
GI50 (MDA-MB-468 [12]): 1.48 µM
LC50 (concentration giving 50% net cell kill) (MDA-MB-468 [12]): 5.54 µM
TGI (MDA-MB-468 [12]): 2.87 µM
GI50 (Hs-578T [14]): 1.86 µM
LC50 (50% lethal concentration) (Hs-578T [14]): 9.16 µM
TGI (Hs-578T [14]): 4.13 µM
inhibition at 10 µM (MDA-MB-231 [15]): 180%
GI50 (BT-549 [17]): 1.73 µM
LC50 (concentration giving 50% net cell kill) (BT-549 [17]): 5.86 µM
TGI (BT-549 [17]): 3.18 µM
inhibition at 10 µM (MCF7 [19]): 132%

Cc1ccc(-c2nc(N3CCCNCC3)c3oc(-c4ccccc4)nc3n2)cc1
inhibition at 10 µM (MDA-MB-468 [2]): 176%
inhibition at 10 µM (Hs-578T [4]): 130%
GI50 (MDA-MB-231 [5]): 1.77 µM
LC50 (concentration killing 50% of starting cells) (MDA-MB-231 [5]): 6.06 µM
TGI (MDA-MB-231 [5]): 3.27 µM
inhibition at 10 µM (BT-549 [6]): 19%
GI50 (T47D [7]): 2.02 µM
TGI (T47D [7]): 4 µM
CC50 (T47D [7]): 7.94 µM
inhibition at 10 µM (T47D [8]): 167%
GI50 (MCF7 [9]): 1.59 µM
LC50 (concentration giving 50% net cell kill) (MCF7 [9]): 7.45 µM
TGI (MCF7 [9]): 3.44 µM
GI50 (MDA-MB-468 [12]): 1.55 µM
LC50 (concentration giving 50% net cell kill) (MDA-MB-468 [12]): 6.75 µM
TGI (MDA-MB-468 [12]): 3.24 µM
GI50 (Hs-578T [14]): 1.94 µM
LC50 (50% lethal concentration) (Hs-578T [14]): 9.21 µM
TGI (Hs-578T [14]): 4.22 µM
inhibition at 10 µM (MDA-MB-231 [15]): 192%
GI50 (BT-549 [17]): 1.62 µM
TGI (BT-549 [17]): 3.14 µM
inhibition at 10 µM (MCF7 [19]): 175%

From ChEMBL document CHEMBL5252671, “Design, synthesis and evaluation of the anti-breast cancer activity of 1,3-oxazolo[4,5-d]pyrimidine and 1,3-oxazolo[5,4-d]pyrimidine derivatives” (2023)
